Measured values from different studies.
Each line is one published result; the experiments were not run side by side.
Target: Serine/threonine-protein kinase 3 (STK3, Homo sapiens, UniProt Q13188)
Sequence (Q13188 1-491, as in one of the studies): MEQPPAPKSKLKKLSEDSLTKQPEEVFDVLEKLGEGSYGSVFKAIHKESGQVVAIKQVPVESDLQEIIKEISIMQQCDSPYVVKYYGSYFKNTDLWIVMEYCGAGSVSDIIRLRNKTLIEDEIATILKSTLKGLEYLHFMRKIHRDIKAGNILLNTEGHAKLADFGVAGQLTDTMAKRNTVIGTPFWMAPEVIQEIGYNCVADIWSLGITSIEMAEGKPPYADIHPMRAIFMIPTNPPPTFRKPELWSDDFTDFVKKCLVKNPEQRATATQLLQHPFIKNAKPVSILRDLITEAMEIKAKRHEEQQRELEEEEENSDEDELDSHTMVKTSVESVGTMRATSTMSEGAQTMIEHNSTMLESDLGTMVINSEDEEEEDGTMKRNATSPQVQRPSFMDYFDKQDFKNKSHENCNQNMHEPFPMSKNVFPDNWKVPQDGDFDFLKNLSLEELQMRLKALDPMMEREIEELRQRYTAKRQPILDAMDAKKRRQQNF

Structure (SMILES)	effect on	action	technique	cells	concentration	endpoint	result
Cn1c2c(c3ccc(Cl)c(Cl)c31)C(C#N)C1(CCCC1)NC2=O (centres unmarked)	thermal stability	–	DSF	–	10 µM	ΔTm	0.4 °C
NS(=O)(=O)c1cc(NC(=O)C2(c3ccccc3Cl)CC2)ccc1Oc1cccc(Cl)c1	cell-free assay	–	competition with immobilised ligand	–	1 µM	remaining binding	94%
COc1cc(Nc2cnc(C#N)c(O[C@H](C)CN(C)C)n2)ncc1-c1cnn(C)c1	enzyme activity	inhibitor	radiometric	–	10 µM	remaining activity	30%
Cc1ccc(C(=O)NCc2ccsc2)cc1C#Cc1cn(C(C)C)c2ncnc(N)c12	enzyme activity	inhibitor	–	–	1 µM	activity vs control	78%
Nc1nc(NC2CCCCC2)sc1C(=O)c1ccccc1	enzyme activity	inhibitor	–	–	10 µM	remaining activity	97%
O=C(N[C@H]1CCCCC/C=C\C2C[C@@]2(C(=O)O)NC(=O)[C@@H]2C[C@@H](Oc3ccncc3)CN2C1=O)OC1CCCC1 (some centres unmarked)	binding	–	competition with immobilised ligand	–	1 µM	remaining binding	76%
CC(C)(C)c1nc(-c2cccc(NS(=O)(=O)c3c(F)cccc3F)c2F)c(-c2ccnc(N)n2)s1	enzyme activity	inhibitor	radiometric	–	1 µM	remaining activity	94%
Cn1c2c(Cl)c(Cl)ccc2c2cc(N)[nH]c(=O)c21	thermal stability	–	DSF	–	10 µM	ΔTm	2.2 °C
CC/C(=N\NC(=O)NCc1cccc(O)c1)c1ccc(O)c(C)c1O	enzyme activity	inhibitor	–	–	0.1 µM	inhibition	-0.5%
COc1ccc2cc(OCC3(C(=O)O)CN(C(=O)c4ccc(F)cc4)C3)ccc2c1	cell-free assay	–	competition with immobilised ligand	–	1 µM	remaining binding	100%
Cc1cnc(NC2CCOCC2)nc1-n1cnc(C(=O)NC(CN)c2cc(F)cc(Cl)c2)c1 (centres unmarked)	enzyme activity	inhibitor	radiometric	–	1 µM	remaining activity	108%
CCN(CC)c1ccc(C2=NNC(=O)CC2C)cc1[N+](=O)[O-] (centres unmarked)	enzyme activity	inhibitor	–	–	10 µM	remaining activity	87%
Cc1ccc(NC(=O)c2ccc(CN3CCN(C)CC3)cc2)cc1Nc1nc(-c2cccnc2)cs1	cell-free assay	–	–	–	0.5 µM	remaining signal	94.4%
O=C(Nc1cnn(-c2csc(C(=O)NC3COC3)c2)c1)Nc1ccccc1Cl	enzyme activity	inhibitor	–	–	5 µM	remaining activity	120%
COc1cc(/C=C/C(=O)CC(=O)/C=C/c2ccc(O)c(OC)c2)ccc1O	enzyme activity	inhibitor	–	–	1 µM	activity vs control	42%
CCN1CCN(Cc2ccc(NC(=O)c3ccc(C)c(Oc4ccnc5[nH]ccc45)c3)cc2C(F)(F)F)CC1	target engagement in cells	inhibitor	chemoproteomics	Huh-7	1 µM	inhibition	-58.9%
Cn1c(=O)n(-c2ccc(C(C)(C)C#N)cc2)c2c3cc(-c4cnc5ccccc5c4)ccc3ncc21	enzyme activity	inhibitor	–	–	10 µM	remaining activity	89%
Nc1nc(Nc2ccccc2)sc1C(=O)c1c(F)cccc1F	enzyme activity	inhibitor	–	–	10 µM	remaining activity	40%
Cc1ccc(NC(=O)c2ccc(C)c(C(F)(F)F)c2)cc1C#Cc1nn(C2CCC(O)CC2)c2ncnc(N)c12 (centres unmarked)	cell-free assay	–	–	–	10 µM	remaining signal	63%

Structure (SMILES)	effect on	action	technique	cells	concentration	endpoint	result
CC1(C)NC(=O)c2[nH]c3c(Cl)c(Cl)ccc3c2C1C#N (centres unmarked)	thermal stability	–	DSF	–	10 µM	ΔTm	0.2 °C
N#CC1(c2ccccn2)CCN(Cc2cc(C(=O)N3CCCC3)c(=O)n3ccccc23)CC1	cell-free assay	–	competition with immobilised ligand	–	1 µM	remaining binding	92%
Cn1c2c(Cl)c(Cl)ccc2c2cc[nH]c(=O)c21	thermal stability	–	DSF	–	10 µM	ΔTm	1.9 °C
O=C(Nc1cnn(-c2csc(C(=O)NC3COC3)c2)c1)Nc1c(F)cccc1Cl	enzyme activity	inhibitor	–	–	5 µM	remaining activity	93.2%
FC(F)(F)Oc1cccc(-c2cnc3ccc(-c4ccncc4)nn23)c1	enzyme activity	inhibitor	radiometric	–	1 µM	activity vs control	75%
Cn1nc(C(F)(F)F)cc1-c1cnc(N2CCc3cc(S(=O)(=O)Nc4c(F)cc(Cl)cc4F)cc(N4CCCC4=O)c32)nc1	cell-free assay	–	competition with immobilised ligand	–	1 µM	remaining binding	90%
CCN1CCC2(CC1)NC(=O)c1c(c3ccc(Cl)c(Cl)c3n1C)C2C#N (racemic)	thermal stability	–	DSF	–	10 µM	ΔTm	-0.1 °C
O=C1Nc2ccc(Cl)cc2C1=Cc1cc(Cl)c(O)c(Cl)c1	cell-free assay	–	–	–	0.5 µM	remaining signal	31.6%
COc1cc2ncnc(Nc3ccc(Oc4ccccc4)cc3C)c2cc1OC	enzyme activity	inhibitor	–	–	1 µM	inhibition	-4%
CN(C)C(=O)Cn1cc(-c2nc(C3(c4ccc(-c5cnc(N)nc5)cc4)CC3)no2)cn1	cell-free assay	–	competition with immobilised ligand	–	1 µM	remaining binding	100%
Oc1cccc(-c2nc(N3CCOCC3)c3oc4ncccc4c3n2)c1	enzyme activity	inhibitor	–	–	10 µM	remaining activity	115%
Cc1ccc(Nc2nccc(N(C)c3ccc4c(C)n(C)nc4c3)n2)cc1S(N)(=O)=O	cell-free assay	inhibitor	–	–	0.3 µM	inhibition	1%
CNCc1ccc(-c2cc(-c3nc(-c4ccc(S(=O)(=O)C(C)C)cc4)cnc3N)on2)cc1	enzyme activity	inhibitor	–	–	0.4 µM	inhibition	18%
CN(C)S(=O)(=O)c1ccc2c(c1)/C(=C/c1cc3c([nH]1)CCCC3)C(=O)N2	cell-free assay	–	–	–	0.5 µM	remaining signal	24.3%
Cn1c2c(c3ccc(Cl)c(Cl)c31)C(C#N)C1(CCNCC1)NC2=O (racemic)	thermal stability	–	DSF	–	10 µM	ΔTm	0.3 °C
CCOC(=O)c1cc2cc(-c3cc(C(=O)NCc4ccc(C(=O)O)cc4)nn3C)ccc2[nH]1	cell-free assay	–	competition with immobilised ligand	–	0.1 µM	remaining binding	96%
CNC(=O)c1cc(Oc2ccc(NC(=O)Nc3ccc(Cl)c(C(F)(F)F)c3)cc2)ccn1	cell-free assay	inhibitor	–	–	10 µM	inhibition	-8%
CS(=O)(=O)CCNCc1ccc(-c2ccc3ncnc(Nc4ccc(OCc5cccc(F)c5)c(Cl)c4)c3c2)o1	cell-free assay	–	–	–	0.5 µM	remaining signal	93.7%
CC1=C(C#N)C(c2ccc3c(c2)c(NC(=O)c2ccccc2C)nn3C)C(C#N)=C(C)N1	cell-free assay	–	competition with immobilised ligand	–	1 µM	remaining binding	100%
